# Screening results: PubChem BioAssay, several laboratories
# CHO parental Ca = ATP-evoked calcium signal inhibitors, parental CHO, primary screen, counter-screen for OX1R antagonist project, cell-based, fluorescence, Fluo-8 calcium dye | inhibition, % at 5.6 µM | 0.63% of 330,000 active | parental CHO-K1, ATP-induced calcium, Fluo-8 fluorescence;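 active = inhibition above that plate's mean sample inhibition plus 3 SD, cut at about 26% in these data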
#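 Material: Parental CHO cells | Reagent: ATP | Compound dosing: Single nominal dose of 5.6 µM per compound | Detection: Intracellular calcium via Fluo-8 no-wash fluorescent dye | Read-out: % inhibition of ATP-induced calcium mobilization | Benchmarks: Low control ATP plus DMSO, high control DMSO only | Replicates: Singlicate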
# OX1R antag-1 = OX1R (HCRTR1) antagonists, primary screen, fluorescence, CHO/OX1R cells, Fluo-8 calcium, orexin A | Orexin/Hypocretin receptor type 1 (Homo sapiens), O43613 | Fluo-8 calcium fluorescence | inhibition, % at 5 µM | 0.43% of 330,000 active | AID 434989, 2010;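 active = inhibition above its plate's threshold, mean inhibition of all tested compounds on the plate plus 3 SD, cut at about 37% in these data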
# Target sequence (O43613 whole entry, looked up): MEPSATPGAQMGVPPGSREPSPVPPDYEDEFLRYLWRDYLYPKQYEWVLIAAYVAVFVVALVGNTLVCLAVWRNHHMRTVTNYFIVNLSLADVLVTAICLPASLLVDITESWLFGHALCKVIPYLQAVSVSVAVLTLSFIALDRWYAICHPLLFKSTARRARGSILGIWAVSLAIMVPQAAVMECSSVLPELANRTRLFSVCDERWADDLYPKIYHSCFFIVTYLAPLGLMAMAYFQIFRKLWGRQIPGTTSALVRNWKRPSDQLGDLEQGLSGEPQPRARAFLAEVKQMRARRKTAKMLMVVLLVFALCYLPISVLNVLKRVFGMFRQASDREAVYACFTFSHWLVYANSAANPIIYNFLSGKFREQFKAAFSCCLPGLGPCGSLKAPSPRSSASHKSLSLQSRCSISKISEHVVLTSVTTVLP
# OX1R antag-2 = antagonists of human orexin 1 receptor (OX1R); Orexin/Hypocretin receptor type 1 (Homo sapiens), O43613; OX1R-expressing cells, FRET antagonist read-out; inhibition, % at 6.6 µM; 1.8% of 330,000 active; AID 485270, 2010; in the data active = inhibition mostly above about 38%, no sharp cut-off; inactive = mostly below about 40%
# MPTP block = mitochondrial permeability transition pore inhibitors, primary screen, biochemical, isolated mouse mitochondria, absorbance; 1.4% of 360,000 active; Ca2+ swelling absorbance, 30 min; inhibition, % at 10 µM;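 active = inhibition of 50% or more, scaled per plate between neutral and stimulator controls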
# GPR7 antagonist = GPR7 receptor antagonists, primary screen, cell-based, fluorescence, single concentration. Neuropeptides B/W receptor type 1 (Homo sapiens), P48145. GPR7-expressing cells, fluorescence antagonist assay. inhibition, % at 4.4 µM. 1.1% of 290,000 active. AID 1861, 2009; in the data active = inhibition above about 16%, passing the limit was not always enough;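 note: cells stimulated with the agonist NPW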
# GPR7 antag cf = GPR7 receptor antagonists, confirmation, cell-based, fluorescence, single concentration; 52% of 2,400 active; shares compounds with GPR7 antagonist; GPR7-expressing cells, calcium fluorescence antagonist mode; inhibition, % at 4.4 µM; in the data active = inhibition above about 24%;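 note: stimulated with the GPR7 agonist NPW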
# MCHR1 antagonist = MCHR1 antagonists in cells, counter-screen for GPR7 antagonist project, cell-based, fluorescence, human | shares compounds with GPR7 antagonist | inhibition, % at 4.4 µM | AID 2148, 2009 | MCHR1-expressing cells, fluorescence antagonist assay | 62% of 2,400 active; in the data active = inhibition above about 22%
# Hits are given with their value; . = inactive; / = no result given. Shown are actives, neighbours in structure and some others; about 3.8% of the full set was active somewhere.
SMILES,CHO parental Ca,OX1R antag-1,OX1R antag-2,MPTP block,GPR7 antagonist,GPR7 antag cf,MCHR1 antagonist
O=C(NC(CO)(CO)CO)[C@@H]1CCCN1S(=O)(=O)c1cccc2cccnc12,.,.,.,.,/,/,/
O=C(Nc1cccc(S(=O)(=O)N2CCCCC2)c1)c1ccc2c(=O)n3c(nc2c1)CCCCC3,.,.,.,.,28,.,77
O=C1CCC(C(=O)N(Cc2cccs2)C2(C(=O)NC3CCCCC3)CCCCC2)N1 (configuration not stated),.,.,.,.,.,/,/
O=C1NC(=S)NC1=Cc1ccc(Cl)cc1Cl,/,/,/,.,/,/,/
CCN(CC)C(=O)c1ccc(N)cc1,.,.,.,.,.,/,/
O=C(CNC(=O)c1ccco1)OCc1c(F)cccc1Cl,.,.,.,.,24.8,.,.
COC(=O)c1c(NC(=O)CSc2ncn[nH]2)sc(C)c1C,.,.,.,.,/,/,/
COc1ccc(C(CNC(=O)c2ccc(NS(=O)(=O)c3ccc(F)c(C)c3)cc2)N2CCCC2)cc1 (configuration not stated),/,/,/,.,/,/,/
CC(=O)c1ccc(N2CCN(S(=O)(=O)c3ccc4c5c3CC(=O)N5CC(C)S4)CC2)cc1 (configuration not stated),.,.,.,.,25,.,41
COC(=O)[C@@]1(Cc2ccc(F)cc2)[C@H]2c3cc(C(=O)N4CCCC4)n(Cc4ccc(C(F)(F)F)nc4)c3C[C@H]2CN1C(=O)c1ccccc1,.,.,.,/,29,39,22
CC(=O)c1ccc(N2CCN(C(=S)Nc3cc(C)ccc3C)CC2)cc1,.,.,.,.,.,/,/
Cc1ccc(CC(=O)N2CCN(c3ccc([N+](=O)[O-])cc3)CC2)cc1,.,.,.,.,39.5,42.6,40.6
Cc1cc(SCC(=O)c2ccc(O)c(O)c2)nc2ccccc12,.,.,.,.,.,/,/
COc1ccc(CN(C)C(=O)C23CC4CC(CC(Cl)(C4)C2)C3)c(OC)c1OC,.,.,.,.,24.8,.,23.3
S=C(NCc1ccccc1Cl)NC1CCCC1,.,.,.,.,21,.,.
CNc1ccccc1C(=O)OCC(=O)c1ccc(F)cc1,.,.,.,.,23,.,.
Cc1cc(O)ccc1N1C(=O)c2cccc3cc([N+](=O)[O-])cc(c23)C1=O,.,.,.,.,.,/,/
Cc1c(Cc2c(Cl)cccc2Cl)c(=O)ccn1C(C)c1ccccc1 (configuration not stated),/,/,/,.,35.2,27.4,25.3
O=c1cc(NCc2ccccc2)[nH]c(=O)[nH]1,.,.,.,.,/,/,/
CCC(=O)N1CCN(c2ccccc2NC(=O)COc2cc(C)ccc2C(C)C)CC1,.,.,.,.,34,27,51
COc1ccc(C(=O)Nc2ccccc2C(=O)Nc2cc(C)ccn2)cc1,.,.,.,.,.,/,/
COc1ccc(CC(=O)Nc2ccc(S(=O)(=O)N(C)C3CCN(C)CC3)cc2)cc1,.,.,.,.,/,/,/
S=C(NCCc1cccc(Cl)c1)NCc1ccccc1,/,/,/,.,23,.,.
CSc1nsc(SC)c1C(=O)N1CCN(S(=O)(=O)c2ccc(C)cc2)C1C(C)C (configuration not stated),.,.,.,.,26.8,.,45.7
COc1ccnc(Oc2ccc(F)cc2)c1C(=O)N/C=N/OCc1ccc(F)cc1,.,.,.,.,/,/,.
S=C(Nc1ccccc1)Nc1ccc(OCc2ccccc2)cc1,.,.,.,.,.,/,/
N#Cc1cccc(N2[C@@H](Cc3cc4ccccc4n3Cc3ccccc3)COC[C@H]2Cc2ccc3ccccc3c2)c1,/,/,/,.,/,/,/
COc1ccccc1C(=O)N1CCN(c2cccc(Cl)c2)CC1,.,.,.,.,25.0,.,25.1
Cc1ccc(CNS(=O)(=O)c2ccc(C)s2)cc1,.,.,.,.,28,.,.
